# Screening data as filed in PubChem.
# Most compounds without a hit are left out; they make up all but 4.1% or so of the library.
# hERG protect = hERG (human) protection from proarrhythmic block | Q12809 | CHO-hERG, FluxOR thallium flux, dofetilide IC70 present | activation (rescue from dofetilide block), less the hit threshold, % at 10 µM | actives 0.51% (n = 310,000) | AID 1511;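 active = activation above the mean of controls blocked by dofetilide plus 5 SD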;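 also: thallium influx through hERG after potassium depolarization seen as dye fluorescence rise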
# KCNQ1 inh = blocks the human KCNQ1 potassium channel; P51787; CHO-K1 KCNQ1, FluxOR thallium flux fluorescence; stronger effect = higher value; B-score at 10 µM; actives 1.3% (n = 310,000);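 active = compounds whose thallium flux B-score, printed positive for inhibition, exceeds three library SD while starting fluorescence stays within three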;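 also: channel opened by potassium depolarization with thallium stimulus after 20 min compound exposure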
# Target sequence (P51787 whole entry, looked up): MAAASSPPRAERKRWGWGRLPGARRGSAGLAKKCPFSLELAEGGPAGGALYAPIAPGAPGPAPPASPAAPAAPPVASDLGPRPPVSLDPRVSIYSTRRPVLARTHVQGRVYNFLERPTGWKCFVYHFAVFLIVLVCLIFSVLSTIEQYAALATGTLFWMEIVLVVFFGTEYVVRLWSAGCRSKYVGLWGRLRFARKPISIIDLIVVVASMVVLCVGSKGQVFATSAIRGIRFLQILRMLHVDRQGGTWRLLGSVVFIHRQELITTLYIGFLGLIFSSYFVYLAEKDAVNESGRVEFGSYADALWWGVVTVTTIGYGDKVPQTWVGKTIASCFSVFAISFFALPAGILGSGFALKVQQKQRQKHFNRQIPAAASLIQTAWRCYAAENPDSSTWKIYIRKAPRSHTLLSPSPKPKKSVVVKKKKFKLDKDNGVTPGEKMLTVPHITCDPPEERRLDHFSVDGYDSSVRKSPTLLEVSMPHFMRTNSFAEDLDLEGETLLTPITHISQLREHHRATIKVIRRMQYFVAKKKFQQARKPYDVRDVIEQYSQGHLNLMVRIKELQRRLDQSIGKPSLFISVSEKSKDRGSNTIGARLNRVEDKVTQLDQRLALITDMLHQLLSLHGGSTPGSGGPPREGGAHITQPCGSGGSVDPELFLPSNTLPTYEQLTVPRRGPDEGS
# KCNK3 inh = human KCNK3 channel inhibition, primary screen. O14649. CHO-KCNK3 thallium flux, FluxOR fluorescence; stronger effect = lower value. B-score at 10 µM. actives 0.84% (n = 340,000). AID 602410;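 active = B-score under library mean minus 4 SD, starting fluorescence ratio at most library mean plus 5 SD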;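 also: more negative B-score means stronger inhibition of thallium flux through KCNK3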
# KCNK9 inh = human KCNK9 channel inhibition; Q9NPC2; actives 1.2% (n = 310,000); HEK293 KCNK9, FluxOR thallium flux fluorescence; stronger effect = lower value; B-score at 10 µM;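 active = ratio B-score over 3 SD below the library mean, with starting fluorescence within 5 SD of its mean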;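 also: negative B-score means less thallium flux so channel inhibition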
# Cl transport mod = KCC2 (human) Cl- transport modulation | KCC2 cells, thallium flux FluoZin-2 fluorescence | Q9H2X9 | B-score of Tl+ flux slope (higher = more flux/activation; lower = inhibition) at 10 µM | actives 2.2% (n = 190,000);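 active = thallium flux slope and its plate-corrected score both differing from the plate sample mean at a set confidence after two filtering rounds, in either direction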;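 also: slope of fluorescence scaled to starting intensity during 10 to 20 s after thallium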
# KCNQ1 pot = human KCNQ1 channel potentiation or activation. B-score at 10 µM. P51787. CHO-K1 KCNQ1, thallium flux FluxOR fluorescence; stronger effect = higher value. actives 0.35% (n = 310,000). AID 2648;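 active = fluorescence ratio B-score, a plate-corrected score, at least three library SD, with initial intensity B-score within 5 SD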
#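 System: CHO-K1 cells stably expressing KCNQ1 / Medium: assay buffer for compound exposure, DMSO matched across wells / Reagent: thallium- and potassium-containing depolarizing buffer / Compound: one concentration, matched DMSO / Incubation: 20 min compound pretreatment at room temperature / Measured by: kinetic FluxOR fluorescence, 10 s baseline plus 110 s post-stimulus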
# A number is an active result; - = inactive; . = no result given.
SMILES,hERG protect,KCNQ1 inh,KCNK3 inh,KCNK9 inh,Cl transport mod,KCNQ1 pot
CCCCc1n[nH]c(=S)n1Cc1ccc(C)cc1,-,-,-,-16.6,-,-
O=C(NC(=S)N1CCN(c2ccc(Cl)cc2[N+](=O)[O-])CC1)c1ccco1,-,-,-,-,17,-
O=C(N=C1SC2CS(=O)(=O)CC2N1Cc1ccc(Cl)cc1)C1CC1 (centres undefined),-,-,-,-,.,-
O=C(/C=C/c1ccc(Br)o1)NCc1ccccc1,-,-,-,-6.8,-,-
COc1ccc(NC(=O)[C@@H]2CCCN2S(=O)(=O)c2ccccc2F)cc1S(=O)(=O)N1CCCCC1,.,.,-,.,.,.
O=C(/C=C/c1ccc([N+](=O)[O-])cc1)/C=C/c1ccco1,-,8,-,-,.,-
CCOc1ccc2[nH]c(=O)c(CN(Cc3ccco3)C(CC)c3nnnn3Cc3ccccc3)cc2c1 (centres undefined),-,8,-,-,-,-
Cc1ccc(-c2onc(C)c2C)cc1S(=O)(=O)N1CC(C)Oc2ccccc21 (centres undefined),-,-,-,-8.1,.,-
COc1ccccc1/C=C/C=C1\Oc2c(ccc(O)c2CN(C)C)C1=O,-,10,-,-,-,-
O=C(C1CCN(S(=O)(=O)c2ccc(Cl)cc2)CC1)N1CCN(c2ccccn2)CC1,.,.,-,.,.,.
Cc1ccc(Cl)cc1N1CCN(S(=O)(=O)c2c(C)noc2C)CC1,-,6,-,-,.,-
COc1cc(OC)cc(C(=O)NC(=S)N(Cc2ccccc2)C(C)C)c1,17,-,-,-,.,27
CC1=NN(C(N)=S)C(=O)C1N=Nc1c(C)cc(C)cc1C (centres undefined),-,-,-,-,-,-
COC(=O)Nc1nn(-c2ccc(OC)cc2)c(=O)c(C#N)c1C,5.5,-,-,-,.,-
COc1ccc(C(=O)NCc2nnc(SCC(=O)NC3CCCCC3)o2)cc1,-,-,-,-,.,-
CC1=NN(c2ccc(C)c(C)c2)C(=O)C1C(c1cccc(O)c1)C1C(=O)N(c2ccc(C)c(C)c2)N=C1C (centres undefined),-,-,-,-9.81,-,-
CN(C)c1ncc(S(=O)(=O)c2ccc(Cl)cc2)c(-c2ccc(Cl)cc2Cl)n1,-,-,-,-,-,-
COc1ccc(NC(=O)C(=O)NNC(=O)c2cccs2)cc1,6.9,-,-,-,12.5,-
COc1ccc(OCC(=O)N2CCC(Cc3ccccc3)CC2)cc1,-,-,-,-,.,-
Cc1ccc(NC(=S)Nc2ccc(S(=O)(=O)N3CCOCC3)cc2)cc1S(=O)(=O)N1CCOCC1,-,7,-,-,-,-
CC(Oc1ccccc1)c1ccnc(N)n1 (centres undefined),-,-,-,-,-,-
Cc1cc(C)cc(C(=O)Nc2ccc(NC(=O)Cc3ccccc3)cc2)c1,6.2,-,-,-,-,-
COc1ccc(OCC(O)CN2CCOCC2)cc1 (centres undefined),-,-,-,-,.,-
Cc1ccc(SCCNC(=O)c2ccc(C)c(S(=O)(=O)Nc3cccc(C)c3)c2)cc1,-,-,-11.4,-,-,-
COCCCn1c(=O)c2ccccc2n(Cc2cccc(C)c2)c1=O,-,-,-,-,.,-
SMILES,hERG protect,KCNQ1 inh,KCNK3 inh,KCNK9 inh,Cl transport mod,KCNQ1 pot
COc1cc(C)c(C(C)C)cc1S(=O)(=O)NC1CC(C)(C)NC(C)(C)C1,5.7,-,-,-,.,-
COc1ccccc1/C=C1\SC(=S)N(CCC(=O)NNC(=O)c2ccccc2O)C1=O,-,6,-,-,.,-
CCc1nc(NCC2CCCO2)c2oc3ccccc3c2n1 (centres undefined),-,-,-28,-,-,-
Cc1ccc(C)c(S(=O)(=O)N2CCCCC2CCNC(=O)C(=O)NCc2ccncc2)c1 (centres undefined),-,-,-,-,.,-
CCNCC(=O)N1c2ccccc2CCc2ccc(NC(C)=O)cc21,-,-,-,-,-,-
Cc1ccccc1NC(=S)NC(=O)COc1ccccc1C,-,-,-,-,.,-
CCN(C(=O)COC(=O)c1cc(-c2cccc3ccccc23)nc2ccccc12)C1CCS(=O)(=O)C1 (centres undefined),-,-,-,-7.13,-,-
O=C(CSc1nnc(COc2ccc(Cl)cc2)o1)Nc1ccc(N2CCOCC2)cc1,.,.,-,.,.,.
CCCCN(Cc1ccccc1)S(=O)(=O)c1ccc2c(c1)n(C)c(=O)c(=O)n2C,-,-,-,-,-,-
CCOC(=O)C1C(c2ccccc2)C(C(=O)OCC)C1c1ccccc1 (centres undefined),5.7,-,-,-,-,-
COc1ccc(C(CNS(=O)(=O)c2ccc(NC(C)=O)c(OC)c2)N2CCCCC2)cc1 (centres undefined),.,.,-,.,.,.
O=C1/C(=C/c2ccc(O)c([N+](=O)[O-])c2)SC(=S)N1Cc1ccccc1,-,8,-,-,-,-
COC(=O)CCN(C(=O)c1ccc([N+](=O)[O-])cc1)c1ccccn1,-,11,-,-,-,-
CCN(Cc1ccc(OC)c(F)c1)C(=O)CCl,-,-,-,-,-,-
CCN(Cc1ccc2c(c1)OCCO2)C(=O)CN1C(=O)NC2(CCCCC2)C1=O,.,.,-,.,.,.
CC(=O)c1ccccc1NC(=O)COC(=O)CSCC(=O)Nc1cc(C)on1,-,-,-,-,.,-
COc1ccccc1C(=O)Nc1ccc2[nH]ncc2c1,-,-,-,-,.,9
CC1=C(C(=O)OCc2ccccc2)C(c2cccc3ccccc23)NC(=O)N1CCCC(=O)O (centres undefined),.,.,-,.,.,.
CCn1c(=NC(=O)CSC(C)=O)sc2ccccc21,-,-,-,-,-,-
CC1(C)SC(=S)N(/N=C/c2ccccc2)C1N(O)C(=O)Nc1ccc([N+](=O)[O-])cc1 (centres undefined),5.8,-,-,-,-,-
O=C(COC(=O)CCC(=O)N1CCOCC1)Nc1ccc(Br)cc1Br,.,.,-,.,.,.
COc1ccc(/C=C(\NC(=O)c2ccccc2)C(=O)N2CCC(C)CC2)cc1,.,.,-,.,.,.
CCOC(=O)c1sc(NC(=O)C(CC)Sc2nnc3c4ccccc4n(C(C)C)c3n2)nc1C (centres undefined),.,.,-11,.,-,.
O=C1NC(=S)S/C1=C\c1ccc(SCc2ccco2)o1,.,.,-,.,119,.
CCOC(=O)/C(C(N)=NCC(C)C)=C(/O)c1ccccc1,-,-,-,-,-,-
Cc1nc2c3ccccc3n(Cc3ccccc3F)c2s1,-,-,-,-,-,-
CCOC(=O)c1[nH]c(=S)[nH]c1C,.,.,-,.,.,.
